Most compounds without a hit are left out; they make up all but 2.1% or so of the library.
Ins promoter up: insulin promoter activators in MIN6 cells, imaging, high-content screening, mouse beta cells | actives 0.3% (n = 190,000) | MIN6 insulin promoter-GFP reporter; hits give high values | z-score at 5 µM;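 active = z-score above 3 at 5 µM with at least 500 cells counted in the well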
PKD1 inh: inhibitors of human PKD1 kinase, biochemical, fluorescence polarization | PKD1 kinase fluorescence polarization assay | actives 0.056% (n = 200,000) | inhibition, % (no concentration beside the values) | AID 797, 2007 | Serine/threonine-protein kinase D1 (Homo sapiens), Q15139; in the data active = inhibition above about 50%
Autophagy mod: autophagy modulators in MEF cells, primary screen, imaging, high-content, MEF GFP-LC3; calls only at 10 µM (by protocol); actives 0.98% (n = 190,000); MEF GFP-LC3 puncta imaging; test concentration mostly 10 µM;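 active = percentage of spot-positive cells more than 3 SD above its plate mean, without a fluorescence outlier flag or 80% toxicity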
RBBP9 inh: human RBBP9 inhibitors, primary screen, biochemical, fluorescence polarization, FP-Rh probe, HTS. recombinant RBBP9. inhibition, % at 7.94 µM. actives 0.2% (n = 220,000). AID 1515, 2009;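 active = inhibition above the campaign mean of all tested compounds plus 3 SD, cut at about 14% in these data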
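Measured by – fluorescence polarization · Test system – RBBP9 protein · Input – 2.5 µM RBBP9 dispensing solution, before mixing · Measure – percent inhibition from mP, scaled between DMSO and no-protein wells · Benchmarks – DMSO-treated enzyme wells and wells lacking RBBP9 · Times – preincubation 30 min plus labeling 45 min at 25 °C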
Arbovirus inh: antivirals against arbovirus infection, primary screen, cell-based, full library, 10K replicate subset; arbovirus infection cell-based antiviral screen; inhibition, % at 10 µM; actives 0.37% (n = 200,000); in the data active = inhibition above about 30%
Insulin prom inh: inhibitors of insulin promoter-driven GFP, primary screen, imaging, TRM-6 cells (human fetal islet line), eGFP reporter, cell count | AID 1273, 2008 | actives 0.9% (n = 130,000) | reporter expression induced with tamoxifen | inhibition, % at 2 µM;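 active = inhibition above the mean plus 3 SD, with well images judged a real hit on visual review, cut at about 60% in these data, passing the limit was not always enough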
Numbers stand for hits; – = inactive; · = no result shown; + = active, no number.

SMILES	Ins promoter up	PKD1 inh	Autophagy mod	RBBP9 inh	Arbovirus inh	Insulin prom inh
Cc1cc([N+](=O)[O-])nn1CCCC(=O)Nc1sc2c(c1C(N)=O)CCCC2	–	–	–	–	–	–
COc1cc(C(c2c(C)[nH][nH]c2=O)c2c(C)[nH][nH]c2=O)cc(OC)c1OC	–	–	+	–	–	·
CN1CCN(c2ccc(NC(=O)c3cccc(OCc4ccccc4)c3)cc2)CC1	–	–	+	–	–	–
CC(Sc1ccccc1)C(=O)NN=C1CCCCCC1 (stereo not given)	8.1	–	–	–	–	–
O=C(c1ccc2c(c1)OCO2)N1CCN=C1SCc1cccnc1	–	–	–	–	–	·
COc1ccc(NC(=O)COC(=O)C2CC3C=CC2C3)cc1 (stereo not given)	–	–	–	–	–	79
Nc1nc(Cl)nc2c1ncn2[C@@H]1O[C@H](CO)[C@@H](O)[C@H]1O	·	–	–	–	–	–
CCOc1ccc(C(=O)Nc2ccc(NC(=O)c3ccco3)c(Cl)c2)cc1Cl	–	–	+	–	–	–
CCCn1nnc(NC(=O)c2ccc(Br)cc2)n1	–	–	–	–	–	79.3
Cc1cc(N2CCN(C)CC2)nc(-c2ccccc2O)n1	–	·	·	–	·	·
COc1ccc(CN(C)CC(=O)Nc2cc(OC)c([N+](=O)[O-])cc2C)c(OC)c1	–	–	–	–	–	71.4
COc1ccc(-c2cc(N3C(=O)Nc4ccccc4N3O)n[nH]2)c(OC)c1	–	–	–	–	–	·
C1CCC(C(CC2CCCCN2)C2CCCCC2)CC1 (stereo not given)	·	–	+	–	–	–
COc1ccc(-c2nn(C)c3sc(C(=O)N4CCOCC4)cc23)cc1OC	–	–	–	–	–	·
COCCn1c(-c2ccc(Cl)cc2)cnc1SCC(=O)NCc1cccs1	–	–	–	–	58	–
CC(C)NC(=O)NS(=O)(=O)c1cnccc1N1CCCCC1	·	–	–	–	–	–
Oc1ccc(-c2n[nH]c(=S)n2-c2ccc3c(c2)OCCO3)c(O)c1	–	–	–	–	33	–
O=C(CSc1ncnc2[nH]ncc12)Nc1cccc(Oc2ccccc2)c1	–	–	–	–	–	·
CN(C)/C=C/C(=O)c1cccc([N+](=O)[O-])c1	–	–	+	–	–	–
O=C1CC(c2ccc(O)cc2)Oc2cc(O)cc(O)c21 (stereo not given)	·	–	–	–	–	–
N#C/C(=C\c1cccc(Cl)c1)c1n[nH]c(Cn2cncn2)n1	–	–	–	–	–	·
CC1CCN(C(=O)CSc2nnc(Cc3cccn3C)n2-c2ccc(F)cc2)CC1	–	–	–	–	–	71
Cc1cc(NC(=O)CN2CCN(C/C=C/c3ccccc3)CC2)c([N+](=O)[O-])cc1C	–	–	–	–	–	–
O=C(/C=C/c1ccc(F)cc1)Nc1nc2ccccc2[nH]1	–	–	–	–	–	–
O=C(Nc1ncc(Cc2cccc(Cl)c2Cl)s1)C1CCCO1 (stereo not given)	·	–	–	–	–	–
SMILES	Ins promoter up	PKD1 inh	Autophagy mod	RBBP9 inh	Arbovirus inh	Insulin prom inh
CCOC(=O)c1sc(NC(=O)c2ccccc2F)c(C(N)=O)c1C	–	–	–	–	–	79
Cc1ccc2[nH]c3c(NCc4ccco4)ncnc3c2c1	–	–	–	–	–	85
Cc1nn(-c2ccccc2)c2c1C(c1cccnc1)N1C=C(S(=O)(=O)N3CCCCC3)C=CC1=N2 (stereo not given)	·	–	–	–	–	·
CCCOC(=O)/C(=C\c1ccc([N+](=O)[O-])o1)NC(=O)c1ccccc1	–	–	+	–	–	–
C=C(C)C1CC=C(C)/C(=N/NC(=O)c2ccc(NC(=O)CCC)cc2)C1 (stereo not given)	–	–	–	–	–	83
OCC1CCN(Cc2cn(Cc3ccccc3)nc2-c2cc3ccccc3o2)CC1	–	–	–	–	–	·
Cc1nn(C)c(C)c1CN(Cc1nc(-c2ccc(F)cc2F)oc1C)C1CC1	–	–	–	–	–	·
CC1=C(C)C(=O)NC(Nc2nc(C)c3cc(C)cc(C)c3n2)N1 (stereo not given)	·	–	+	–	·	–
COc1ccccc1C(=O)Oc1cc(N)n(S(=O)(=O)c2ccc(C)cc2)n1	–	–	–	–	–	79
CSc1nc2cc(F)c(F)cc2n1C	–	–	–	–	–	86
Cc1ccc(-c2cc(C(F)F)n3ncc(C(=O)Nc4c(C)nn(Cc5c(Cl)cccc5Cl)c4C)c3n2)cc1	–	–	+	–	–	·
Cc1ccccc1Cn1cnc2c(NS(C)(=O)=O)c(C)c(C)cc21	–	–	–	–	–	–
c1ccc2c(c1)nc1n2CC2CON(C3CCCCC3)C12 (stereo not given)	–	·	·	·	·	·
O=C(NCc1ccncc1)c1ccc(Cn2cc(C(F)(F)F)ccc2=O)cc1	·	–	–	–	–	–
COc1ccc2nc(SCC(=O)Nc3ccccc3)[nH]c2c1	–	–	–	–	–	–
Cc1cc(C)c2c(=O)[nH]c(SCC(=O)c3ccc(C)c(C)c3)nc2n1	–	–	–	–	35	–
Cc1cc(Cl)ccc1OC(C)C(=O)Nc1ccccc1N1CCOCC1 (stereo not given)	–	–	+	–	–	·
COc1ccc(-c2nnc(SCC(=O)N3CCOCC3)n2C)cc1OC	·	–	–	–	–	–
O=C(c1cnn2c(C(F)F)cc(-c3ccccc3)nc12)N1CCc2ccccc21	–	–	–	–	–	–
CCCOc1ccc(/C=N/Nc2ccccc2[N+](=O)[O-])c(OCCC)c1	–	–	–	–	–	84
O=C(NCc1cccnc1)c1cnn2ccccc12	–	–	–	–	–	·
CCOC(=O)C1(C)/C(=N/Nc2ccc(S(N)(=O)=O)cc2)C(=O)C(=O)N1c1ccccc1 (stereo not given)	–	–	–	–	–	–
C=CCn1c(CNC(=O)c2cccs2)nnc1SCc1ccc(Cl)cc1Cl	–	–	–	–	63	·
Cn1cccc1Cc1nnc(SCC(=O)Nc2ccc(Cl)cc2)n1-c1ccc(F)cc1	–	–	+	–	–	·
CCc1c(C)nc2ccc(Br)cc2c1SCCC#N	–	–	–	–	–	·
SMILES	Ins promoter up	PKD1 inh	Autophagy mod	RBBP9 inh	Arbovirus inh	Insulin prom inh
COc1ccc(C2Sc3nncn3N2Cc2ccc(C#N)cc2)cc1 (stereo not given)	–	–	+	–	–	·
COCCN1Cc2cccc(C(=O)NC(C)CCc3ccco3)c2C1=O (stereo not given)	–	–	–	–	–	–
O=C(Nc1cccc(C(F)(F)F)c1)C(Sc1cccc[n+]1[O-])c1ccccc1 (stereo not given)	–	–	–	–	–	·
O=S(=O)(CCSc1ccccn1)c1nc2ccccc2s1	–	–	+	–	–	–
O=C(CSc1nnc(-c2ccncc2)n1-c1ccc(F)cc1)NNC(=O)c1cccc(O)c1	–	–	–	–	–	–
CCc1ccc2nc(SCC(=O)Nc3ccccc3N3CCOCC3)c(C#N)cc2c1	–	·	·	–	·	·
Cc1ccc(CC(NC(=O)c2ccccc2)C(=O)N2CCCC2C(=O)O)cc1 (stereo not given)	–	–	–	–	–	–

Source: PubChem
